These results are taken from ChEMBL document CHEMBL2016492, “Design and synthesis of carbamate and thiocarbamate derivatives and their inhibitory activities of NO production in LPS activated macrophages” (Bioorg Med Chem Lett, 2012).

Usually inhibition stands for the relative decrease from the control value, in per cent. The term IC50 denotes the midpoint of a concentration-inhibition curve. Lower therefore signals higher potency.

Assay [1] deals with RAW264.7. As to the kind of experiment: Inhibition of LPS-induced NO production in mouse RAW264.7 cells at 20 uM after 20 hrs by Griess method. The format is functional. The settings on record: RAW264.7, 20 h. The method, boiled down: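 Same nitrite read-out in RAW 264.7 cells: 1% FBS medium, LPS 1 μg/mL with compound at 20 μM for 20 h. Griess reagent, 570 nm, nitrite standard curve. Percent inhibition relative to LPS-only control, n = 3.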
On the technique in general: The Griess reaction detects nitrite, a stable product of nitric oxide.

Assay [2] concerns RAW264.7. As to the kind of experiment: Inhibition of LPS-induced NO production in mouse RAW264.7 cells at 100 uM after 20 hrs by Griess method. In kind it is functional. The settings on record: RAW264.7, 20 h.
Assay [3] relates to RAW264.7. As to the kind of experiment: Inhibition of LPS-induced NO production in mouse RAW264.7 cells after 20 hrs by Griess method. In kind it is functional, cell-based. Conditions: RAW264.7, 20 h. The method in brief:
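RAW 264.7 cells in 10% FBS-DMEM plated at 1 × 10⁵ cells/mL for 24 h, then switched to 1% FBS medium. Incubated 20 h with LPS (1 μg/mL) ± compounds. Nitrite in supernatant measured with Griess reagent, 10 min at room temperature, absorbance 570 nm, sodium nitrite standard curve. IC50 taken from dose–response curve; mean ± SD of three experiments.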

In assay [4] the target is Transcription factor p65 (Mus musculus) (UniProt Q04207). Kind of assay: Inhibition of NF-kB p65 nuclear translocation in LPS-stimulated mouse RAW264.7 cells at 5 uM treated 30 mins before LPS challenge measured after 15 mins by Western blot analysis. For orientation: In western blotting, separated proteins are transferred to a membrane and probed.
Chain of Transcription factor p65 (Mus musculus) (Q04207 whole entry): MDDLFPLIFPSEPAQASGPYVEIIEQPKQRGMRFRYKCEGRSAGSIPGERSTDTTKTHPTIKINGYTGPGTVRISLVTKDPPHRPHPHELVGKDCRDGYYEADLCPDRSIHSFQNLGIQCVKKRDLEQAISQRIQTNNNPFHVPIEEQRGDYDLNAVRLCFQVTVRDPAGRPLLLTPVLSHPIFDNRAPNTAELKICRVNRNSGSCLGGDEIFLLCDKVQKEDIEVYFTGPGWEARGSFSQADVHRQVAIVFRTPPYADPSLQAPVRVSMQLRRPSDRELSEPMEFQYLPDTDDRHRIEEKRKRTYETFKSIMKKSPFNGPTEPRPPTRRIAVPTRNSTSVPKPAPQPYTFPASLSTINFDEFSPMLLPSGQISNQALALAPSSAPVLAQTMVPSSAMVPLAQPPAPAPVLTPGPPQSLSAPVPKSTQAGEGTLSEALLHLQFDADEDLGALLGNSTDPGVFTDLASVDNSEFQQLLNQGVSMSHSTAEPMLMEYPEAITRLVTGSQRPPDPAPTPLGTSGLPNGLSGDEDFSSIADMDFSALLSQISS
Assay [5] relates to RAW264.7. Kind of assay: Inhibition of LPS-induced iNOS mRNA expression in mouse RAW264.7 cells at 20 uM after 6 hrs by RT-PCR analysis. In kind it is functional, cell-based. The method, boiled down:
(§1)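 RAW 264.7 cells at 8 × 10⁵ per 60 mm dish stimulated 6 h with LPS (1 μg/mL) plus compound at 5 or 20 μM. Total RNA extracted; iNOS mRNA measured by RT-PCR with β-actin as internal control. PCR run 25 cycles (94 °C 30 s, 55 °C 30 s, 72 °C 30 s); products run on 2% agarose gel. Representative of three independent experiments.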

Assay [6] has as its target Transcription factor p65 (Mus musculus) (UniProt Q04207). Kind of assay: Inhibition of NF-kB p65 nuclear translocation in LPS-stimulated mouse RAW264.7 cells at 20 uM treated 30 mins before LPS challenge measured after 15 mins by Western blot analysis.
The test system of assay [7] is RAW264.7. Kind of assay: Inhibition of LPS-induced iNOS protein expression in mouse RAW264.7 cells at 20 uM after 20 hrs by Western blot analysis. The format is functional, cell-based. The method in brief:
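RAW 264.7 cells at 8 × 10⁵ per 60 mm dish treated 20 h with LPS (1 μg/mL) and compound (5, 20 μM). Cells washed and lysed; 20 μg lysate protein run on 8% SDS-PAGE, transferred to PVDF. Probed with anti-iNOS and anti-β-actin (internal control); ECL detection. Representative of three independent experiments.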

Assay [8] has as its system RAW264.7. Kind of assay: Inhibition of LPS-induced iNOS mRNA expression in mouse RAW264.7 cells at 5 uM after 6 hrs by RT-PCR analysis. The format is functional, cell-based. The method, boiled down:
as §1

Active and inactive are the calls of the source. The rule behind the calls is not given here.

As to `O=C(Nc1ccc(OCCn2c3ccccc3c3ccccc32)cc1)Oc1ccc([N+](=O)[O-])cc1`, in assay [1], at 20 µM the inhibition was 22%.

In assay [1], `CCSC(=O)Nc1ccc(OCCn2c3ccccc3c3ccccc32)cc1` displayed an inhibition at 20 µM of 26%.

On to `CCOC(=O)CNC(=O)Oc1ccc(OCCn2c3ccccc3c3ccccc32)cc1`, for which, in assay [1], the inhibition at 20 µM amounted to 35%. Consider `N=C(N)NN` [PIMAGEDINE], for which, in assay [2], the inhibition at 100 µM worked out at 74%. On to `CCNC(=S)Oc1ccc(OCCn2c3ccccc3c3ccccc32)cc1`, for which the inhibition at 20 µM in assay [1] came out at 10%. `CCNC(=O)Oc1ccc(OCCn2c3ccccc3c3ccccc32)cc1` had an inhibition at 20 µM in assay [1] of 10%.

Take `CC(C)OC(=S)Nc1ccc(OCCn2c3ccccc3c3ccccc32)cc1`: at 20 µM the inhibition in assay [1] was 20%. Turning to `CCOC(=O)CNC(=S)Oc1ccc(OCCn2c3ccccc3c3ccccc32)cc1`, the IC50 in assay [3] came out at 6.5 µM. Besides, the inhibition entry in assay [4], in assay [5], in assay [6], in assay [7] and in assay [8] was “Active” throughout. In addition, testing at 20 µM in assay [1] gave an inhibition of 73%. `S=C(Nc1ccc(OCCn2c3ccccc3c3ccccc32)cc1)OCc1ccccc1` yielded an inhibition at 20 µM in assay [1] of 18%. On the same count and under the same terms, in the case of `CSC(=O)Nc1ccc(OCCn2c3ccccc3c3ccccc32)cc1` it was 44%; in that of `COC(=O)CNC(=O)Oc1ccc(OCCn2c3ccccc3c3ccccc32)cc1`, 33%. On to `COC(=S)Nc1ccc(OCCn2c3ccccc3c3ccccc32)cc1`, for which the IC50 in assay [3] was 12 µM. The inhibition entry in assay [4], in assay [5], in assay [6] and in assay [7] was “Active” each time. Testing at 20 µM in assay [1] gave an inhibition of 60%.
